The test system of one assay is MCF7. Briefly: Cytotoxicity against human MCF7 cells after 72 hrs by MTT assay. In kind it is functional, cell-based. The note with it: MCF7, 72 h. Put shortly: (§1)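 Cells kept in log phase at 37 °C, 5% CO2, in RPMI-1640 with 10% foetal calf serum. Seeded at 3–8 × 10^4 mL^-1 according to growth rate. Treated 72 h with increasing drug concentrations, final solvent 0.5%. MTT read-out as absorbance at 540 nm, expressed as % of untreated control. IC50 taken from dose–survival curves.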
On the technique in general: Tetrazolium assays rely on reduction of a dye to a coloured formazan, in cell work by metabolically active cells.

A further assay has as its system HL-60. Briefly: Cytotoxicity against human HL60 cells after 72 hrs by MTT assay. In kind it is functional, cell-based. The following applies: HL-60, 72 h. Put shortly: as §1
Another assay deals with A-431. Briefly: Cytotoxicity against human A431 cells after 72 hrs by MTT assay. The format is functional, cell-based. The note with it: A-431, 72 h. Put shortly:
as §1

In a further assay the test system is 2008. Briefly: Cytotoxicity against human 2008 cells after 72 hrs by MTT assay. The format is functional, cell-based. The following applies: Homo sapiens, 2008, 72 h. Put shortly:
as §1

In the next assay the test system is A549. Briefly: Cytotoxicity against human A549 cells after 72 hrs by MTT assay. The format is functional, cell-based. The note with it: A549, 72 h. Put shortly: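 A549 cells kept in log phase at 37 °C, 5% CO2, in F-12 Ham's with 15% foetal calf serum, penicillin 50 units mL^-1 and streptomycin. Seeded at 3–8 × 10^4 mL^-1, then treated 72 h with increasing concentrations, final solvent 0.5%. MTT absorbance at 540 nm as % of untreated control. IC50 taken from dose–survival curves.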

Another assay has as its system Salmonidae. Briefly: Binding affinity to salmon testes DNA assessed as negative dichroic signal by linear dichroism experiment. Put shortly: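 Flow linear dichroism on salmon testes DNA at 1.5 × 10^-3 M in ETN buffer (10 mM Tris, 10 mM NaCl, 1 mM EDTA, pH 7). DNA orientation by shear gradient at 500–700 rpm. Spectra recorded at 25 °C at [drug]/[DNA] ratios of 0, 0.02, 0.04 and 0.08, each spectrum accumulated four times. DNA concentration from ε260 6600 M^-1 cm^-1.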

The source made the active and inactive calls. No cut-off for these calls is given here. A value given as a limit tells only on which side of the number the result lay.

As a reminder, the IC50 is the concentration that gives 50% inhibition. Low readings indicate greater potency in that assay, high ones weaker potency in that assay.

Turning to `COc1ccc2nc3oc(=O)ccc3c(Cl)c2c1`, the IC50 was > 100 µM in the assay with MCF7; > 100 µM with HL-60; 97 µM with A-431; > 100 µM in the assay on 2008; > 100 µM in the assay on A549.

For `COc1cc(NS(C)(=O)=O)ccc1Nc1c2ccccc2nc2oc(=O)ccc12`, the IC50 with MCF7, in the assay on HL-60, in the assay on A-431, with 2008 and in the assay on A549 was > 100 µM throughout.

For `COc1cc(NS(C)(=O)=O)ccc1Nc1c2ccc(=O)oc2nc2c(OC)cccc12`, the IC50 in the assay with MCF7 is > 100 µM; in the assay with HL-60, > 100 µM; with A-431, > 100 µM; in the assay with 2008, > 100 µM; with A549, 81.5 µM.

Consider `COc1ccc2nc3oc(=O)ccc3c(Nc3ccc(NS(C)(=O)=O)cc3OC)c2c1`, for which the IC50 with MCF7 is > 100 µM; in the assay on HL-60, 95.2 µM; in the assay with A-431, 85.7 µM; with 2008, > 100 µM; with A549, > 100 µM.

Take `COc1ccc2nc3oc(=O)ccc3c(Nc3ccc(NS(C)(=O)=O)cc3)c2c1`: the IC50 with MCF7 is 60.6 µM; with HL-60, 47.3 µM; in the assay with A-431 it was 55.6 µM; with 2008 it was 68.2 µM; in the assay with A549, > 100 µM.

Turning to `O=c1ccc2c(Cl)c3ccccc3nc2o1`, the IC50 was > 100 µM with MCF7; 39.5 µM in the assay on HL-60; 54.3 µM in the assay on A-431; 52.6 µM with 2008; 62.9 µM in the assay on A549.

Turning to `COc1ccc2c(Nc3ccc(NS(C)(=O)=O)cc3)c3ccc(=O)oc3nc2c1`, the IC50 with MCF7 is > 100 µM; in the assay with HL-60 it was > 100 µM; in the assay on A-431, 92.7 µM; in the assay on 2008 it was > 100 µM; in the assay with A549, > 100 µM.

Take `CS(=O)(=O)Nc1ccc(Nc2c3ccccc3nc3oc(=O)ccc23)cc1`: the IC50 in the assay on MCF7 was > 100 µM; in the assay on HL-60, 92.1 µM; in the assay with A-431 it was 94.1 µM; in the assay on 2008 it was > 100 µM; in the assay with A549, > 100 µM.

For `COc1cccc2c(Nc3ccc(NS(C)(=O)=O)cc3)c3ccc(=O)oc3nc12`, the IC50 in the assay on MCF7, in the assay with HL-60, in the assay on A-431, with 2008 and in the assay with A549 was > 100 µM each time.

Turning to `COc1cccc2c(Cl)c3ccc(=O)oc3nc12`, the IC50 in the assay on MCF7 came out at 54.1 µM; with HL-60 it was 37.1 µM; in the assay on A-431, 55.3 µM; in the assay on 2008, 60.6 µM; in the assay with A549, 75.4 µM.

Consider `COc1ccc2c(Cl)c3ccc(=O)oc3nc2c1`, for which the IC50 is 50.1 µM with MCF7; 60.3 µM with HL-60; > 100 µM in the assay with A-431; > 100 µM in the assay on 2008; 53.4 µM with A549.

For `COc1cc(NS(C)(=O)=O)ccc1Nc1c2ccccc2nc2ccccc12` [AMSACRINE], the IC50 is 5.13 µM with MCF7; 1.15 µM in the assay on HL-60; 5.89 µM in the assay on A-431; 4.31 µM with 2008; 3.52 µM with A549. In the assay on Salmonidae, the result was Active.

The values above are taken from ChEMBL document CHEMBL1140883, “Synthesis and antitumor activity of novel amsacrine analogs: the critical role of the acridine moiety in determining their biological activity” (Bioorg Med Chem, 2009).
